From article PMC5696082 (Analytical biochemistry, 2017)

Experiments:
Kidney S9 = experiment: Substrate hydrolysis by pooled tissue S9, kidney; assay type: biochemical, human
Method in brief: (§1)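 Commercial pooled human tissue S9 fraction added to substrate at 50 µM final in 100 mM sodium phosphate, pH 8.0, 0.1 mg/mL BSA. Fluorescence monitored every 30 s for at least 10 min at 37°C. Specific activity given as the mean of triplicates in one experiment, or mean ± standard deviation of 3 independent experiments run in triplicate.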

Lung S9 = experiment: Substrate hydrolysis by pooled tissue S9, lung; assay type: biochemical, human
Method in brief: as §1

hCE1 [1] = target: T1, hCE1 (Homo sapiens, UniProt P23141); experiment: Specific activity of hCE1 towards substrates; assay type: biochemical
T1 sequence (P23141 18-567): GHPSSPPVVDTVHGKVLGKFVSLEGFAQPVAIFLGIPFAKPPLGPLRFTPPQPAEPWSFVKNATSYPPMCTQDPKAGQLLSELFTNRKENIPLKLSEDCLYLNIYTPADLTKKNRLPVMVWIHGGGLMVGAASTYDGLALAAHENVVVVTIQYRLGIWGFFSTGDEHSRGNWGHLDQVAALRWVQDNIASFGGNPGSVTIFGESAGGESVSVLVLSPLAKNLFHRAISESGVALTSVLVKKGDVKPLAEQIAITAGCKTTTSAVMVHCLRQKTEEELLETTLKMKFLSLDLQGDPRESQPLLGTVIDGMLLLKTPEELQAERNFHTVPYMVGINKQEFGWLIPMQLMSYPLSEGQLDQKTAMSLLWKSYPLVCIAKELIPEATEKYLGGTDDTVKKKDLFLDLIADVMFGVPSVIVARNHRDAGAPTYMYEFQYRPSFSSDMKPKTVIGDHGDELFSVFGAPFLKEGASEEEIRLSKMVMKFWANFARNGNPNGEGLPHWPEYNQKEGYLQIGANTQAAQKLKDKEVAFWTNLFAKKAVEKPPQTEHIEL
Method in brief: (§2)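 Enzymes expressed in baculovirus-infected High Five cells: hCE1 CHAPS-solubilised from the 100,000 g pellet, then DEAE-purified; hCE2/hCE3 crude soluble fraction; FAAH crude insoluble fraction. Substrate added to 50 µM final in 100 mM sodium phosphate pH 8.0, 0.1 mg/mL BSA, 1% DMSO. Fluorescence read every 30 s for ≥10 min at 37°C. Rates corrected for estimated purity: hCE1 25%, hCE2 4%, hCE3 3.5% (3% in footnotes), FAAH 6.9%. Triplicates.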

hCE2 [2] = target: T2, hCE2 (Homo sapiens, UniProt O00748); experiment: Specific activity of hCE2 towards substrates; assay type: biochemical
T2 sequence (O00748 27-559): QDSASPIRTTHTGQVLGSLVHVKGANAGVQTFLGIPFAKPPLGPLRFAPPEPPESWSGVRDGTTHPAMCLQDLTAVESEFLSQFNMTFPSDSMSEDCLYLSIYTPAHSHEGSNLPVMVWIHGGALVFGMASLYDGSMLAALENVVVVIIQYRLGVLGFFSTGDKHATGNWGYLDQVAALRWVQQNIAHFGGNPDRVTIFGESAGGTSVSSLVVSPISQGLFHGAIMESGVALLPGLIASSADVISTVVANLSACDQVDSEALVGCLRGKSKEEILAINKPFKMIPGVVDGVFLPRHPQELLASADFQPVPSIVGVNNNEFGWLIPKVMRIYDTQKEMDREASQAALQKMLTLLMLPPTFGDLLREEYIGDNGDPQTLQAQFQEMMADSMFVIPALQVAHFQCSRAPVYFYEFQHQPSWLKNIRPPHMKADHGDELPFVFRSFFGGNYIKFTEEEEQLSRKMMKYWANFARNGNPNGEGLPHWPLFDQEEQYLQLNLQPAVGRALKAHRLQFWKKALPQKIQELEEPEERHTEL
Method in brief: as §2

hCE3 [3] = target: T3, hCE3 (Homo sapiens, UniProt Q6UWW8); experiment: Specific activity of hCE3 towards substrates; assay type: biochemical
T3 sequence (Q6UWW8 27-571): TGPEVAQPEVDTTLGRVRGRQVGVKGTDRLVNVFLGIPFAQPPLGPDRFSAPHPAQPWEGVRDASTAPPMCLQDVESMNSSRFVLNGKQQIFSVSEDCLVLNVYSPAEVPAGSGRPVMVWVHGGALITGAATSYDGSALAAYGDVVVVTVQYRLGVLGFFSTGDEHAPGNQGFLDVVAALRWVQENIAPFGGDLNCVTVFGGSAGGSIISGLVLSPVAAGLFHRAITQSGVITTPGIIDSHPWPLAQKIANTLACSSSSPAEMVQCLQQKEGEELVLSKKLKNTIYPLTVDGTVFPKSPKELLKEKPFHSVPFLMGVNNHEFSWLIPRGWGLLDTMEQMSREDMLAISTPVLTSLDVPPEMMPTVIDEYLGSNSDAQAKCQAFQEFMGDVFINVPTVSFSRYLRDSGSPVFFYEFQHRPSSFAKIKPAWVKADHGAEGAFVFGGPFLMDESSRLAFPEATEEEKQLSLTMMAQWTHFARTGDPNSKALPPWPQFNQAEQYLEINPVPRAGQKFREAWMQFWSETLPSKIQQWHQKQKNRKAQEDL
Method in brief: as §2

FAAH [4] = target: T4, FAAH (Homo sapiens, UniProt O00519); experiment: Specific activity of FAAH towards substrates; assay type: biochemical; details: Table 2; [S] = 50 µM, 37°C, pH 8; estimated 6.9% purity
T4 sequence (O00519 1-579): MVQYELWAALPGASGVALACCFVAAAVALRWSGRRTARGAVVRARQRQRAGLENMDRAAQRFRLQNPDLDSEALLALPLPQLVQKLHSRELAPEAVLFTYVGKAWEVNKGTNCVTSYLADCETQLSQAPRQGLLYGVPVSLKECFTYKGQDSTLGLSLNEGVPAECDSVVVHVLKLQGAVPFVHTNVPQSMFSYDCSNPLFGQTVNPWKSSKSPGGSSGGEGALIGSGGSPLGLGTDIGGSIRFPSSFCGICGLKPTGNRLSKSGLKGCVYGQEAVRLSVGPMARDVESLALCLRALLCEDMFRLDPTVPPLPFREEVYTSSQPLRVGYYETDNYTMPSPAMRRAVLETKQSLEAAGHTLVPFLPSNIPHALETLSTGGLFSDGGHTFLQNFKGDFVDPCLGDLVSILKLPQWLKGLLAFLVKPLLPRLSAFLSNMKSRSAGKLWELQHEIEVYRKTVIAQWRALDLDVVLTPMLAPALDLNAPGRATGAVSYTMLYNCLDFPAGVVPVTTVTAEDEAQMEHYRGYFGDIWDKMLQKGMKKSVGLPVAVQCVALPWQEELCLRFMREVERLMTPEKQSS
Method in brief: as §2

Intestine S9 = experiment: Substrate hydrolysis by pooled tissue S9, intestine; assay type: biochemical, human
Method in brief: as §1

Liver S9 = experiment: Substrate hydrolysis by pooled tissue S9, liver; assay type: biochemical, human
Method in brief: as §1

hCE1 [5] = target: T1, hCE1; experiment: Limit of detection and quantification for hCE1 using partially purified enzyme; assay type: biochemical; details: [S] = 50 µM; for LOD for hCE1: S/N > 3; for LOQ for hCE1: S/N > 9
Method in brief: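 Partially purified recombinant hCE1, without any matrix, diluted into wells with substrate at 50 µM. Assay run in 100 mM sodium phosphate, pH 8, 0.1 mg/mL BSA, 1% DMSO, at 37°C. S/N taken as mean signal of enzyme wells over the SD of […], quadruplicates in one experiment. LOD set as the lowest level with S/N > 3; LOQ as S/N > 9.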

[6] = Background hydrolysis of substrates in phosphate buffer; assay type: physicochemical; details: phosphate buffer 100 mM, pH 8, 0.1 mg/mL BSA
FAAH [7] = target: T4, FAAH; experiment: Potency of esterase inhibitors, FAAH; assay type: biochemical
hCE3 [8] = target: T3, hCE3; experiment: Potency of esterase inhibitors, hCE3; assay type: biochemical
PON1 = PON1 (Homo sapiens, UniProt P27169); experiment: Potency of esterase inhibitors, PON1; assay type: biochemical
Chain of PON1 (P27169 whole entry, species assumed): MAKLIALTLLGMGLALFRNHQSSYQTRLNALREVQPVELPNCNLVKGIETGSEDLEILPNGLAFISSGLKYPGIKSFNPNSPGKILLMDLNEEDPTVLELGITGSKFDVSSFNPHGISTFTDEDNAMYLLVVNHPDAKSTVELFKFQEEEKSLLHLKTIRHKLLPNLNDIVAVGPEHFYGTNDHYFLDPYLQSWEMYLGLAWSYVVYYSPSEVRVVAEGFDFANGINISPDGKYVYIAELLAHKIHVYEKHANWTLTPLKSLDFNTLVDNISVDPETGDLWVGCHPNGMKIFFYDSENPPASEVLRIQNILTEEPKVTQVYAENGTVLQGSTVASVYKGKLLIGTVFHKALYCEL
Method in brief: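 PON1 used as crude lysate of baculovirus-infected insect cells in PBS. Added to 2-fold serial inhibitor dilutions (top concentration at most 100 µM) and preincubated 5 min. Cyanohydrin ester substrate then added to 50 µM final, DMSO ≤2%, in 100 mM phosphate pH 8, 0.1 mg/mL BSA, 37°C. Fluorescence (ex 330/em 465 nm) read kinetically for 10 min. IC50 from linear regression of log[inhibitor] against % remaining activity; triplicates, single experiment.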

hCE1 [9] = target: T1, hCE1; experiment: Potency of esterase inhibitors, hCE1; assay type: biochemical
AADAC = target: T5, AADAC (Homo sapiens, UniProt P22760); experiment: Potency of esterase inhibitors, AADAC; assay type: biochemical
T5 sequence (P22760 1-399): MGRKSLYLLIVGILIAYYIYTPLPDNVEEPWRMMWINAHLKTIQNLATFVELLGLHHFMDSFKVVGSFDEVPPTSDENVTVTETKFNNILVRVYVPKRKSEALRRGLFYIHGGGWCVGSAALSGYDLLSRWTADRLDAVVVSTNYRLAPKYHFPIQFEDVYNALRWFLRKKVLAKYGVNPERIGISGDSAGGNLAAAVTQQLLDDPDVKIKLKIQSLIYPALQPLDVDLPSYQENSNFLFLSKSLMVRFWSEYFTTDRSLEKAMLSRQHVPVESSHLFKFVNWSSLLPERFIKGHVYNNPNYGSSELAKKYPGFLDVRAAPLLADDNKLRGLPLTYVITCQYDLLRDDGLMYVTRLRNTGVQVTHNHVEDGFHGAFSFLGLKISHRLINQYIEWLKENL

hCE2 [10] = target: T2, hCE2; experiment: Potency of esterase inhibitors, hCE2; assay type: biochemical
[11] = Kinetic mode (30 s intervals for 30 minutes)

COc1ccc2cc(C(C#N)OC(C)=O)ccc2c1 (stereo not shown) [CMNA, cyano(6-methoxynaphthalen-2-yl)methyl acetate]
Hydrolysis Specific Activity (Kidney S9): 15 ± 5 pmol/min/µg
Hydrolysis Specific Activity (Lung S9): 13 ± 1 pmol/min/µg
hCE1 Specific activity (hCE1 [1]; Table 2, [S] = 50 µM, 37°C, pH 8, estimated 25% purity): 3000 pmol/min/µg
Hydrolysis Specific Activity (hCE1 [1]; Table 6, hCE1): 3,000 pmol/min/µg
hCE2 Specific activity (hCE2 [2]; Table 2, [S] = 50 µM, 37°C, pH 8, estimated 4% purity): 11000 pmol/min/µg
Hydrolysis Specific Activity (hCE2 [2]; Table 6, hCE2): 11,000 pmol/min/µg
hCE3 Specific activity (hCE3 [3]; Table 2, [S] = 50 µM, 37°C, pH 8, estimated 3% purity): 150 pmol/min/µg
Hydrolysis Specific Activity (hCE3 [3]; Table 6, hCE3): 150 pmol/min/µg
FAAH Specific activity (FAAH [4]): 13 pmol/min/µg
Hydrolysis Specific Activity (Intestine S9): 74 ± 3 pmol/min/µg
Hydrolysis Specific Activity (Liver S9): 180 ± 30 pmol/min/µg
LOD for hCE1 (hCE1 [5]; Endpoint mode 1 hour): 0.98 ng
LOQ for hCE1 (hCE1 [5]; Endpoint mode 1 hour): 7.8 ng
LOD for hCE1 (hCE1 [5]; Endpoint mode 4 hours): 3.9 ng
LOD for hCE1 (hCE1 [5]; Endpoint mode 24 hours): 0.06 ng
LOD for hCE1 (hCE1 [5]; [11]): 2.0 ng
LOQ for hCE1 (hCE1 [5]; [11]): 3.9 ng
Rate of background hydrolysis [6]: 20 pmol/min

COc1ccc(C(=O)C(=O)c2ccccc2Cl)cc1OC [2-chloro-3’,4’- dimethoxybenzil, 2-chloro-3’,4’-dimethoxybenzil]
IC50 (FAAH [7]): 7.6 µM
IC50 (hCE3 [8]): > 100 µM
IC50 (PON1): 25 µM
IC50 (hCE1 [9]): 2.5 µM
IC50 (AADAC): > 100 µM

NC(Cc1cc(I)c(Oc2cc(I)c(O)c(I)c2)c(I)c1)C(=O)O (stereo not shown) [Thyroxine]
IC50 (FAAH [7]): > 100 µM
IC50 (hCE2 [10]): 16 µM
Selectivity hCE2/hCE1 (hCE2 [10]; from IC50 values): 0.094
IC50 (hCE3 [8]): 23 µM
IC50 (PON1): 2.1 µM
IC50 (hCE1 [9]): 1.5 µM
IC50 (AADAC): 0.73 µM

CN(C)C(=O)C(CCN1CCC(O)(c2ccc(Cl)cc2)CC1)(c1ccccc1)c1ccccc1 [Loperamide]
IC50 (FAAH [7]): > 100 µM
IC50 (hCE3 [8]): > 100 µM
IC50 (PON1): > 100 µM
IC50 (AADAC): 23 µM
